Screening data: PubChem BioAssay, several laboratories
Hck Nef HTS = human Hck-Nef kinase inhibition; Recombinant Hck-YEEI plus Nef, Z-Lyte FRET kinase assay; inhibition, % at 20 µM; 220,000 compounds, 0.68% hits; AID 463187;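 active = Hck-Nef kinase inhibition above about 50%, limit read from the data; inactive = inhibition below that limit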;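 also: 0% = DMSO with Hck plus Nef and 100% = Hck alone without Nef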
Target sequence (P08631 whole entry, looked up): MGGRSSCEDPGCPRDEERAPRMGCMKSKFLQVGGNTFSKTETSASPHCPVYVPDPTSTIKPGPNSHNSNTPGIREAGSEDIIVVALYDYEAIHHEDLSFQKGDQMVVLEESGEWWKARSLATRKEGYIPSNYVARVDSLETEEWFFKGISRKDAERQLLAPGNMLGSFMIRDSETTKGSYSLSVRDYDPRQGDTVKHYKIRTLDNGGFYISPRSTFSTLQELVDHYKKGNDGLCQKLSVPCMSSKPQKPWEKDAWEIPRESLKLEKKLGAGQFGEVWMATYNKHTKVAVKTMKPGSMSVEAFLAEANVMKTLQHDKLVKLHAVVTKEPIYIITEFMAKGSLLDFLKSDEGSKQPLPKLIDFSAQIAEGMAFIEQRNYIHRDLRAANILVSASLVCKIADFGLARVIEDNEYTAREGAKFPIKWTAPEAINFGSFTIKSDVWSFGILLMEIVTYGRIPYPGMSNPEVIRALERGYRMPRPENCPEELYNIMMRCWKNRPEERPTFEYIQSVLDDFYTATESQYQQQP
WT yeast gro inh = growth inhibition of WT yeast, mitochondrial fusion screen; mitochondrial fusion phenotypic screen, WT strain; inhibition, % at 10 µM; 190,000 compounds, 2.1% hits; AID 1362; in the data active = inhibition above about 58%; tested in S. cerevisiae
Arbovirus inh = blocks arbovirus infection; AID 1251; inhibition, % at 10 µM; arbovirus infection cell-based antiviral screen; 200,000 compounds, 0.37% hits; in the data active = inhibition above about 30%
Biofilm kill mix = mixture kills Candida albicans biofilm cells; C. albicans biofilm persisters + clotrimazole, fluorescence viability; primary screen in compound mixtures of four per well; inhibition, % at 7.6 µM; 120,000 compounds, 0.02% hits; AID 1242;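 active = inhibition above 30.3% in the primary screen of four-compound pools, then above 30% when the compound was retested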;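 also: compounds exposed to preformed 24 h biofilms for 48 h; 0% = untreated biofilm control and 100% = clotrimazole plus chlorhexidine kill blank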
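Test system: C. albicans biofilms. Buffer or medium: RPMI/MOPS medium, pH 7.0. Timing: 48 h compound exposure at 37 °C. Technique: Alamar Blue fluorescence. Evaluation: percent inhibition of biofilm viability.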
NCF1 inh = inhibitors of human p47phox binding; P14598; p47phox/p22phox peptide binding, fluorescence polarization, 2 h; inhibition, % at 24.7 µM; 220,000 compounds, 0.53% hits; AID 1274;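 active = inhibition above about 30%, limit read from the data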;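 also: 0% = p47phox with labelled peptide and 100% = labelled peptide alone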
RAM network inh = yeast RAM network inhibition. S. cerevisiae dse1pr::URA3 reporter, 5-FOA growth OD615, 2 d; analog-sensitive cbk1-as2 kinase mutant strain. inhibition, % at 50 µM. 190,000 compounds, 1.8% hits;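 active = inhibition above a set limit, 3 SD over mean compound inhibition, cut at about 8.4% in these data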;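 also: 0% = DMSO-only wells with no growth and 100% = 10 µM 1-NA-PP1 full growth; inhibition rescues growth on 5-FOA so higher OD means more RAM inhibition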
RAM 5-FOA = restores 5-FOA growth of efflux-deficient yeast | S. cerevisiae efflux-deficient reporter strain, 5-FOA growth OD615, 2 days | AID 1305 | shares compounds with RAM network inh | 1,200 tested, under 10 active | max inhibition, %; call rule not given here;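 also: plate controls were vehicle for no effect and reference inhibitor for full effect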
Hck Nef conf = Hck-Nef kinase inhibition, confirmation; calls only at 10 µM; shares compounds with Hck Nef HTS; Recombinant Hck-YEEI:Nef, Z-Lyte FRET kinase assay; AID 463188; 1,300 compounds, 28% hits;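 active = average inhibition of at least 50%, with Z-scores no higher than 3 in both the phospho-tyrosine peptide and fluorescence counterscreens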
* marks the source's active call; other numbers are inactive results; i = inactive; nt = no result given; + = active, no number. The list is not random: actives were taken first. Their share in the collection is about 4.6%.

SMILES	Hck Nef HTS	WT yeast gro inh	Arbovirus inh	Biofilm kill mix	NCF1 inh	RAM network inh	RAM 5-FOA	Hck Nef conf
Cc1c(C#N)c2ccccc2n1CC(=O)N1CCCc2ccccc21	0.8	19.3	3.3	nt	-16.8	1.2	nt	nt
Cc1ccc(OC(=O)c2oc3ccc(F)cc3c2C)c(C)c1	-0.7	-0.2	-8.6	nt	-5.1	4.4	nt	nt
CC1=CC(C)[C@H](/C=N/n2c(=O)[nH]c3c([nH]c4ccc(Br)cc43)c2=O)C(C)C1 (some centres undefined)	60.7*	6.5	-22.1	10.3	-8.6	3.0	nt	i
O=C1/C(=C\c2ccco2)SC(=S)N1C1CCS(=O)(=O)C1 (centres undefined)	68.6*	nt	nt	-1.0	-14.3	nt	nt	i
N/C(=N\N=C\c1ccnc2ccccc12)SC1CC(=O)N(c2ccc(Br)cc2)C1=O (centres undefined)	66.4*	18.8	-8.3	nt	-7.7	3.2	nt	+
CCCCCCOC(=O)c1ccc(NC(=O)c2cc(OC)c(OC)c(OC)c2Br)cc1	1.1	32.2	1.9	nt	-35.8	11.5*	3.7	nt
COc1ccc(/C=C/c2cc(C(=O)O)c3ccccc3n2)cc1	8.2	nt	nt	24.2	-9.4	nt	nt	nt
CC(C)NC(=S)N/N=C1\CCCc2ccccc21	8.2	17.9	1.5	9.5	-1.9	1.4	nt	nt
CCOC(=O)c1nnn(CC(=O)Nc2ccccc2OC)c1C(=O)OCC	-1.7	0.2	7.7	nt	-0.4	1.5	nt	nt
CCOc1ccc(NC(=S)Nc2cc(-c3ccccc3)[nH]n2)cc1	0.6	44.5	3.4	nt	-6.5	4.8	nt	nt
CCCN1C(=O)/C(=c2\sc3nc(=O)c(Cc4ccc(C)cc4)nn3c2=O)c2ccccc21	52.2*	-43.3	6.1	12.2	-1.5	12.2*	4.4	i
COc1cc(NS(=O)(=O)c2ccc(NC(=S)NC(=O)/C=C/c3ccco3)cc2)ncn1	90.7*	3.6	8.6	11.5	-23.3	13.2*	3.6	+
O=C(O)c1cc(N2N=C(C(F)(F)F)/C(=C/C=C/c3ccco3)C2=O)ccc1Cl	96.8*	11.3	15.7	19.9	-33.7	13.6*	5.8	+
COC(=O)C[N+](C)(C)C/C=C\c1ccccc1	-5.3	3.8	-3.2	15.3	-2.7	-1.4	nt	nt
O=C(CCNC(=O)c1ccccc1)OCC(=O)c1ccccc1	24.1	-12.2	4.1	9.2	2.5	-0.7	nt	nt
Fc1ccc(NC(=S)Nc2cccnc2)c(F)c1F	17.5	2.2	-0.3	8.8	-5.6	1.2	nt	nt
COc1cc(CNc2ccccc2Oc2cc(=O)n(C)c(=O)n2C)cc(OC)c1OC	1.4	-0.8	-2.8	nt	-11.8	-0.7	nt	nt
O=C(Cc1cccs1)N1CCN(c2nc(-c3ccc(Cl)cc3)cs2)CC1	2.1	59.3*	14.0	nt	-18.0	14.5*	1.1	nt
CSc1nc2ccc(Cl)cc2[nH]1	9.9	-8.8	-4.9	16.9	-11.5	0.6	nt	nt
O=c1c2c3c(sc2[nH]c(=S)n1Cc1ccco1)CCC3	80.6*	nt	nt	14.0	-13.7	nt	nt	i
COC(=O)c1c(-c2ccccc2Cl)noc1/C=C/N(C)C	58.8*	-11.2	0.6	20.6	-8.6	0.2	nt	+
CC1(C)CC2(CC(c3ccccc3F)c3ccc(O)c(O)c3O2)NC(=S)N1 (centres undefined)	23.6	-8.0	3.0	23.4	-13.7	-1.0	nt	nt
COc1cc(N)c(Cl)cc1Cl	18.2	-2.5	0.3	21.5	-3.4	0.0	nt	nt
CCOC(=O)c1sc(Nc2nc3c(OC)cccc3s2)nc1C	66.6*	2.7	-10.4	nt	-13.9	3.8	nt	i
CC(C)CNC(=O)c1c(N)n(/N=C/c2ccccn2)c2nc3ccccc3nc12	50.8*	34.9	4.7	nt	9.2	14.5*	4.5	i
SMILES	Hck Nef HTS	WT yeast gro inh	Arbovirus inh	Biofilm kill mix	NCF1 inh	RAM network inh	RAM 5-FOA	Hck Nef conf
CCC(=O)NC(=S)Nc1ccc(Cl)cn1	1.7	13.4	7.3	nt	-3.2	-1.6	nt	nt
Cc1ccc2sc(NC(=O)c3ccc(N4C(=O)CCC4=O)cc3)nc2c1C	0.9	3.2	-4.3	14.2	-15.8	16.5*	1.9	nt
CC(=O)Oc1cccc(N2C(=O)c3ccc(C(=O)Nc4c[nH]c(=O)[nH]c4=O)cc3C2=O)c1	23.5	1.4	5.6	7.3	-0.6	12.5*	2.8	nt
CC(O/N=C/c1ccc(OC(F)F)cc1)C(=O)Nc1cccc(S(=O)(=O)N2CCOCC2)c1 (centres undefined)	3.5	-4.1	16.4	12.0	0.0	3.9	nt	nt
COc1ccc(-c2nc(-c3ccc(O)cc3O)cs2)cc1OC	60.6*	46.4	-29.7	9.1	-10.4	12.1*	3.6	+
O=C(Nc1cccnc1)C(Cc1ccccc1)n1cccc1 (centres undefined)	1.2	10.6	-1.8	nt	-8.8	0.1	nt	nt
C=CCn1nc(-c2ccccc2)c(N2CCCCC2)cc1=O	17.0	0.0	-3.4	9.4	4.5	0.5	nt	nt
O=C1CC(c2ccccc2)CC(=O)C1CS(=O)(=O)c1ccccc1 (centres undefined)	30.1	-37.4	7.9	10.2	17.8	2.0	nt	nt
CCOc1ccc(-c2nc(C#N)c(NC3CC3)o2)cc1	1.1	-4.8	4.5	nt	-14.5	3.2	nt	nt
Cc1nn(Cc2ccccc2)c(Cl)c1C(=O)OCC#N	18.6	-7.3	14.9	13.1	-7.2	1.4	nt	nt
O=S(=O)(NCCOc1ccccc1Cl)c1ccc2oc3ccccc3c2c1	-0.6	nt	nt	nt	nt	nt	nt	nt
CC1SC(c2ccccc2)N(CC(O)c2ccc([N+](=O)[O-])cc2)C1=O (centres undefined)	25.7	0.3	10.5	31.4	-7.4	0.4	nt	nt
Cc1nn(Cc2c(Cl)cccc2Cl)c(C)c1NC(=O)Cn1nc([N+](=O)[O-])c(Cl)c1C	4.6	-3.3	-19.5	15.6	-6.0	12.5*	1.7	nt
CCC1CCCCN1S(=O)(=O)c1ccc(S(=O)(=O)N(Cc2cccs2)C2CC2)cc1 (centres undefined)	1.0	-63.2	-0.4	nt	-10.4	12.6*	2.2	nt
CCC(=O)N1CCc2cc(S(=O)(=O)NC(Cc3ccccc3)C(=O)NC3CCCCC3)ccc21 (centres undefined)	4.8	-5.4	-2.0	20.2	-3.3	14.0*	1.8	nt
O=C(CN(C1CC1)S(=O)(=O)c1ccc(S(=O)(=O)NC2CCCCC2)cc1)Nc1ccccc1	-0.7	14.7	-26.4	nt	-6.3	2.3	nt	nt
O=C(COC(=O)c1cc(-c2cccc(Br)c2)nc2ccccc12)NCC1CCCO1 (centres undefined)	18.7	71.1*	2.5	12.3	-25.0	15.3*	3.3	nt
COc1ccccc1-n1c(SCC(=O)NC2CCS(=O)(=O)C2)nc2cc([N+](=O)[O-])ccc21 (centres undefined)	4.3	3.9	-5.8	4.1	-16.1	0.9	nt	nt
COc1cccc(N2CCN(CC(=O)Nc3nc4c(s3)CC(C)CC4)CC2)c1 (centres undefined)	-1.6	16.3	-0.6	nt	-18.2	0.0	nt	nt
CCCCn1c(NS(=O)(=O)c2ccc(C)cc2)c(S(=O)(=O)c2ccccc2)c2nc3ccccc3nc21	97.1*	-8.6	-9.0	15.1	-6.8	12.1*	12.4	i
